Laboratory results published in article PMC8245858 (Acta Pharmaceutica Sinica. B, 2021).
One block for each compound: values may come before it.

How the values were obtained:
MGC-803 xenograft = assay: Gastric cancer cell line-derived xenograft; type: in vivo, nude mice; conditions: for pathologic examination of heart, liver, spleen, lung and kidney: compared with the saline group, end of treatment
In short: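 Male nude mice (6–8 weeks) get MGC-803 cells subcutaneously in the right flank. Body weight recorded every two days. After final dose, liver, kidney, lung, heart and spleen taken for histopathology.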

[1] = Caco-2 permeability assay; type: in vitro ADME, human; conditions: human; for efflux ratio: Caco-2; for Papp: Mean ± RSD, n = 2
[2] = tested on: gastric cancer cell lines MGC-803, HGC-27, SGC-7901, MKN-45, AGS and BGC-823; assay: Cell proliferation by sulforhodamine B; type: cell-based, human; conditions: 72 h
In short: (§1)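 SRB assay after 72 h exposure. OD read at compound addition (ODstart) is subtracted: relative growth = (ODtreated − ODstart)/(ODcontrol − ODstart); inhibitory rate (%) = (ODcontrol − ODtreated)/(ODcontrol − ODstart) × 100. GI50 obtained per cell line. Mean ± SD (n = 3), three independent experiments, biological duplicates.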

GES1 = assay: Cell proliferation by SRB assay, gastric epithelial cell line; type: cell-based, human; conditions: 72 h
In short: as §1

[3] = Metabolic stability in rat liver microsomes; type: in vitro ADME
[4] = Metabolic stability in monkey liver microsomes; type: in vitro ADME
MGC-803 cells [5] = assay: Intracellular ROS, DCFH-DA staining, flow cytometry; type: cell-based, human; conditions: 24 h
In short: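 MGC-803 cells exposed to test compound with or without N-acetylcysteine for 24 h, stained with DCFH-DA and analysed by flow cytometry. Groups compared by two-way ANOVA.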

MGC-803 and MKN-45 cells [6] = assay: Lipid peroxidation using C11-BODIPY581/591; type: cell-based, human; conditions: 6 h
In short: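 After 6 h exposure in 6-well plates, cells are collected and resuspended in PBS with 2 μmol/L C11-BODIPY581/591 for 30 min at 37 °C, then read by flow cytometry. For MGC-803: three independent experiments with biological duplicates, one-way ANOVA.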

MGC-803 cells [7] = assay: Cell cycle, PI staining and flow cytometry; type: cell-based, human; conditions: MGC-803, 48 h
In short: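 MGC-803 cells exposed to test compound for 48 h, stained with PI and analysed by flow cytometry with quantification. Mean ± SD (n = 3) from three independent experiments with biological duplicates.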

MGC-803 and MKN-45 cells [8] = assay: Intracellular ferrous iron; type: cell-based, human; conditions: 24 h
In short: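 Cells in 60-mm dishes exposed to test compound for 24 h, alone or with 3-MA. Cells are then collected and homogenised in iron assay buffer, and ferrous iron is measured with a commercial iron assay kit per the maker's protocol. Mean ± SD (n = 3), three independent experiments, biological duplicates.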

[9] = Metabolic stability in mouse liver microsomes; type: in vitro ADME
GPX4 [10] = assay: qRT-PCR of GPX4 mRNA; type: cell-based, human; conditions: MGC-803 and MKN-45 cells, 24 h
SLC7A11 = assay: qRT-PCR of SLC7A11 mRNA; type: cell-based, human; conditions: MGC-803 and MKN-45 cells, 24 h
Caco-2 monolayer = assay: Caco-2 permeability assay; type: in vitro ADME, human; conditions: from A to B
[11] = Metabolic stability in human liver microsomes; type: in vitro ADME
[12] = Metabolic stability in dog liver microsomes; type: in vitro ADME
[13] = Pharmacokinetic parameters in rats; type: in vivo; conditions: male, SD, rat, plasma, iv, 20 mg/kg
In short: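 Study run by a contract laboratory in male SD rats, n = 3. Parameters taken from mean plasma concentration–time curves.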

GPX4 [14] = assay: GPX4 expression in PDX tumor tissues by IHC; type: in vivo, NOD-SCID mice; conditions: sensitive PDX models PDX-01, PDX-02 and PDX-03, end of treatment
[15] = Caco-2, Papp (A‒B), direction A‒B
[16] = Caco-2, Papp (B‒A), direction B‒A

Structure (SMILES): O=c1[nH]cc(F)c(=O)[nH]1 [Compound 5-FU, 5-fluorouracil, reference compound]
pathologic examination of heart, liver, spleen, lung and kidney (MGC-803 xenograft): no observed adverse effects

Structure (SMILES): CC(C)Oc1ccc(C(=O)Cn2ccnc2)cc1-n1c(CN2CCN(C(=O)COc3ccc(Cl)cc3)CC2)nc2ccccc2c1=O [IKE, imidazole ketone erastin, reference compound]
effect on cell growth, compound alone ([2]; MGC-803 and MKN-45 cells, SRB): no effect

Second part, led by results:

efflux ratio [1]: 197
Papp [1, 15]: 0.13 ± 0.02 ×10⁻⁶ cm/s
Papp [1, 16]: 24.7 ± 0.1 ×10⁻⁶ cm/s
Structure (SMILES): C[C@H]1O[C@@H](O[C@H]2[C@@H](O)C[C@H](O[C@H]3[C@@H](O)C[C@H](O[C@H]4CC[C@@]5(C)[C@H](CC[C@@H]6[C@@H]5C[C@@H](O)[C@]5(C)[C@@H](C7=CC(=O)OC7)CC[C@]65O)C4)O[C@@H]3C)O[C@@H]2C)C[C@H](O)[C@@H]1O [Digoxin]

efflux ratio [1]: 0.7
Papp [1, 15]: 28.3 ± 0.43 ×10⁻⁶ cm/s
Papp [1, 16]: 18.5 ± 0.3 ×10⁻⁶ cm/s
Structure (SMILES): CC(C)NCC(O)COc1cccc2ccccc12 (centres unmarked) [Propranolol]

GI50 in GES1 relative to gastric cancer cells (GES1): at least five-fold higher
half-life at 1 μmol/L [3]: 31.2 min
microsomal CLint at 1 μmol/L [3]: 111 µL/min/mg
half-life at 1 μmol/L [4]: 23.5 min
microsomal CLint at 1 μmol/L [4]: 148 µL/min/mg
GI50 ([2]; Homo sapiens): 880 to 3330 nM
half-life at 1 μmol/L [9]: 23.7 min
microsomal CLint at 1 μmol/L [9]: 146 µL/min/mg
permeability class against the Caco-2 monolayer (Caco-2 monolayer): moderately permeable compound
efflux ratio [1]: 0.2
Papp [1, 15]: 16.1 ± 1.01 ×10⁻⁶ cm/s
Papp [1, 16]: 3.3 ± 0.3 ×10⁻⁶ cm/s
half-life at 1 μmol/L [11]: 34.9 min
microsomal CLint at 1 μmol/L [11]: 99.4 µL/min/mg
half-life at 1 μmol/L [12]: 32.2 min
microsomal CLint at 1 μmol/L [12]: 108 µL/min/mg
AUC(0-inf) [13]: 14800 ± 1330 ng·h/mL
AUC(0-t) [13]: 14800 ± 1320 ng·h/mL
Cmax [13]: 18300 ± 1420 ng/mL
MRT last [13]: 92.4 ± 7.8 min
Vd [13]: 7.73 ± 1.46 L/kg
half-life [13]: 236 ± 28.8 min
Structure (SMILES): C=C1C(=O)[C@@]23C(C(=O)C[C@@H]1[C@H]2OC(=O)[C@@H](N)C(C)C)[C@]12CCCC(C)(C)C1C[C@H]3OC2=O (stereo partly drawn) [a2, (6R,6aR,9S,11bS,14R)-4,4-Dimethyl-8-methylene-7,11,12-trioxododecahydro-1H-6,11b-(epoxymethano)-6a,9-methanocyclohepta[a]naphthalen-14-yl valinate]
level of ROS (MGC-803 cells [5]): markedly elevated
lipid ROS production (MGC-803 and MKN-45 cells [6]): dose-dependently elevated
cell population in the G2/M phase (MGC-803 cells [7]): significantly increased
ferrous iron accumulation (MGC-803 and MKN-45 cells [8]): significantly increased
mRNA level of GPX4 (GPX4 [10]): dose-dependently reduced
mRNA level of SLC7A11 (SLC7A11): increased
expression of GPX4 in tumor tissues (GPX4 [14]): decreased expression of GPX4
tumor growth (MGC-803 xenograft; 5, 10, 20 mg/kg once a day for 21 days, tail vein injection): dose- and time-dependently inhibited tumor growth
anti-tumor efficacy compared with 5-FU (15 mg/kg) (MGC-803 xenograft; a2 at 10 or 20 mg/kg, once a day for 21 days): more potent than that of the positive control drug 5-FU
pathologic examination of heart, liver, spleen, lung and kidney (MGC-803 xenograft): no observed adverse effects
effect on mouse body weight (MGC-803 xenograft; once a day for 21 days, compared to 5-FU): fewer effect
